# From ChEMBL document CHEMBL4680287, “Ibrexafungerp: An orally active β-1,3-glucan synthesis inhibitor” (Bioorg Med Chem Lett, 2021)
# How the values were obtained:
# Candida albicans [1] = experiment: Antifungal activity against Candida albicans MY1055 assessed as fungal growth inhibition measured after 24 hrs in presence of 50% mouse serum by liquid microdilution method; assay type: functional
# Procedure, shortened: (§1)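 Broth microdilution per CLSI protocols in RPMI medium. Read-out is the MIC, the lowest concentration completely inhibiting fungal growth. Run without serum and with added serum.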
# Aspergillus fumigatus = experiment: Antifungal activity against Aspergillus fumigatus MF5668 assessed inhibition of fungal growth by measuring morphological changes measured after 24 hrs by microscopy; assay type: functional; conditions: read-out: MEC
# Procedure, shortened: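 Microdilution per CLSI protocols in RPMI medium. Read-out is the minimum effective concentration (MEC). Run without serum and with 50% human serum.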
# [2] = Inhibition of beta-1,3-glucan synthase in Candida albicans MY1055 microsomal membrane assessed as inhibition of TCA-insoluble material formation using UDP-[3H]-glucose as substrate incubated for 2 hrs in presence of GTP by radioactivity-based assay; assay type: microsomes, Microsome
# Procedure, shortened: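 GS IC50 measured using Candida albicans MY1055 microsomal membrane fragments as the enzyme source.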
# Candida albicans [3] = experiment: Antifungal activity against Candida albicans MY1055 assessed as fungal growth inhibition measured after 24 hrs by liquid microdilution method; assay type: functional; procedure, shortened: as §1
SMILES,MIC (Candida albicans [1]),minimal effective concentration (Aspergillus fumigatus),IC50 [2],MIC (Candida albicans [3])
Cc1ncnn1[C@@H]1C[C@@]23COC[C@](C)([C@@H]2CC[C@H]2C3=CC[C@@]3(C)[C@H](C(=O)O)[C@@](C)([C@H](C)C(C)C)CC[C@]23C)[C@H]1OC[C@](C)(N)C(C)C,4 µg/mL,0.03 µg/mL,0.005 µg/mL,0.25 µg/mL
CC(C)[C@@H](C)[C@@]1(C)CC[C@]2(C)[C@H]3CC[C@@H]4[C@@]5(COC[C@@]4(C)[C@@H](OC[C@](C)(N)C(C)C)[C@H](n4ncnc4C4CC4)C5)C3=CC[C@@]2(C)[C@@H]1C(=O)O,16 µg/mL,0.008 µg/mL,0.006 µg/mL,0.125 µg/mL
CC(C)[C@@H](C)[C@@]1(C)CC[C@]2(C)[C@H]3CC[C@@H]4[C@@]5(COC[C@@]4(C)[C@@H](OC[C@](C)(N)C(C)C)[C@H](n4ncnc4-c4ccccc4F)C5)C3=CC[C@@]2(C)[C@@H]1C(=O)O,8 µg/mL,< 0.03 µg/mL,–,0.5 µg/mL
CC(C)[C@@H](C)[C@@]1(C)CC[C@]2(C)[C@H]3CC[C@@H]4[C@@]5(COC[C@@]4(C)[C@@H](OC[C@](C)(N)C(C)C)[C@H](n4ncnc4-c4cccc(F)c4)C5)C3=CC[C@@]2(C)[C@@H]1C(=O)O,8 µg/mL,< 0.03 µg/mL,0.011 µg/mL,0.25 µg/mL
COc1cc(-c2ncnn2[C@@H]2C[C@@]34COC[C@](C)([C@@H]3CC[C@H]3C4=CC[C@@]4(C)[C@H](C(=O)O)[C@@](C)([C@H](C)C(C)C)CC[C@]34C)[C@H]2OC[C@](C)(N)C(C)C)ccn1,4 µg/mL,< 0.03 µg/mL,0.008 µg/mL,0.25 µg/mL
CCc1ncnn1[C@@H]1C[C@@]23COC[C@](C)([C@@H]2CC[C@H]2C3=CC[C@@]3(C)[C@H](C(=O)O)[C@@](C)([C@H](C)C(C)C)CC[C@]23C)[C@H]1OC[C@](C)(N)C(C)C,8 µg/mL,< 0.03 µg/mL,0.01 µg/mL,0.25 µg/mL
CCCc1ncnn1[C@@H]1C[C@@]23COC[C@](C)([C@@H]2CC[C@H]2C3=CC[C@@]3(C)[C@H](C(=O)O)[C@@](C)([C@H](C)C(C)C)CC[C@]23C)[C@H]1OC[C@](C)(N)C(C)C,16 µg/mL,< 0.03 µg/mL,0.003 µg/mL,8 µg/mL
CC(C)[C@@H](C)[C@@]1(C)CC[C@]2(C)[C@H]3CC[C@@H]4[C@@]5(COC[C@@]4(C)[C@@H](OC[C@](C)(N)C(C)C)[C@H](n4ncnc4-c4cccnn4)C5)C3=CC[C@@]2(C)[C@@H]1C(=O)O,2 µg/mL,< 0.03 µg/mL,0.005 µg/mL,< 0.03 µg/mL
CC(C)[C@@H](C)[C@@]1(C)CC[C@]2(C)[C@H]3CC[C@@H]4[C@@]5(COC[C@@]4(C)[C@@H](OC[C@](C)(N)C(C)C)[C@H](n4ncnc4-c4cnccn4)C5)C3=CC[C@@]2(C)[C@@H]1C(=O)O,4 µg/mL,< 0.03 µg/mL,0.004 µg/mL,0.5 µg/mL
CC(C)[C@@H](C)[C@@]1(C)CC[C@]2(C)[C@H]3CC[C@@H]4[C@@]5(COC[C@@]4(C)[C@@H](OC[C@](C)(N)C(C)C)[C@H](n4cncn4)C5)C3=CC[C@@]2(C)[C@@H]1C(=O)O,4 µg/mL,< 0.03 µg/mL,0.007 µg/mL,0.25 µg/mL
CC(C)[C@@H](C)[C@@]1(C)CC[C@]2(C)[C@H]3CC[C@@H]4[C@@]5(COC[C@@]4(C)[C@@H](OC[C@](C)(N)C(C)C)[C@H](n4ncnc4-c4ncccn4)C5)C3=CC[C@@]2(C)[C@@H]1C(=O)O,8 µg/mL,< 0.03 µg/mL,0.004 µg/mL,0.25 µg/mL
COc1ccc(-c2ncnn2[C@@H]2C[C@@]34COC[C@](C)([C@@H]3CC[C@H]3C4=CC[C@@]4(C)[C@H](C(=O)O)[C@@](C)([C@H](C)C(C)C)CC[C@]34C)[C@H]2OC[C@](C)(N)C(C)C)cc1,8 µg/mL,< 0.03 µg/mL,0.015 µg/mL,0.5 µg/mL
